Paper PMC2114648 (The Journal of Cell Biology, 1987)
Where “and” joins values, the source holds several entries; their conditions need not be identical. Equal entries are not always repeated. Where two headings read alike, the source gives them in different places.

Tests used:
[1] = molecular target: T1, EGF receptor on MDCK cells (Canis lupus familiaris, UniProt A0A8I3RYJ5); assay type: cell-based, canine
Procedure, shortened: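 MDCK monolayers on 0.45-µm nitrocellulose filter chambers, used 5–7 d after plating. Hepes buffer pH 7.4. 50,000 cpm (0.137 ng) chloramine-T-iodinated EGF plus 50,000 cpm [14C]inulin leakage marker added apically or basally. Opposite side sampled every 30 min with buffer replacement. Cumulative counts expressed as % of tracer added. Antibody 1:100 preincubated basally 60 min at 37°C, sampled over 4.5 h. Triplicate wells.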

[2] = system: MDCK cells; assay type: in vitro ADME, canine
Procedure, shortened: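 MDCK monolayers on nitrocellulose Millicell filters, 5–7 d after plating (1.8–2.0×10^6 cells/well at confluence). Both sides washed with PBS pH 7.4. Chloramine-T-iodinated EGF tracer added to one side at 4°C, then held at 4, 15 or 37°C, with [14C]inulin (50,000 cpm) as leak marker. In a second format, tracer was bound basally 2.5 h at 4°C, washed, and moved to 37°C. Triplicate wells, mean ± SD.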

[3] = Diffusion across nitrocellulose filter of empty chambers; assay type: in vitro ADME; settings: empty chamber, nitrocellulose filter without cells; 2 h; ~50,000 cpm tracer
[4] = molecular target: T1, EGF receptor on MDCK cells; assay type: binding, canine; settings: for EGF bound, % of the total tracer added: 4 C, 50,000 cpm [125I]EGF
Procedure, shortened: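 Confluent MDCK filter monolayers (1.8–2.0×10^6 cells/well) washed three times with cold PBS. Hepes buffer (50 mM Hepes, 1% BSA, pH 7.4) added both sides. 50,000 cpm [125I]EGF (194 µCi/µg) plus unlabeled EGF 1–200 ng/ml applied to apical or basal side. Incubated 6 h at 4°C, then washed. Filters excised and gamma-counted. Scatchard analysis.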

[5] = system: insulin receptors on MDCK cells; assay: [125I]insulin binding to basal or apical surface of MDCK cells; design: species or system canine; settings: Hepes buffer, 15 C

Effect of unlabeled EGF on transport of tracer EGF, basal-to-apical ([1]; 0.85 nM (5 ng/ml) unlabeled EGF) | Effect of unlabeled EGF on transcytosis of labeled EGF, apical-to-basal ([1]; 110 nM cold EGF) | Effect of unlabeled EGF on transcytosis of labeled EGF, basal-to-apical ([1]; 110 nM unlabeled EGF) | EGF bound, % of the total tracer added ([4]; apical surface of MDCK cells) | EGF bound, % of the total tracer added ([4]; basal surface of MDCK cells, binding maximal within 4 h) | Concentration of cold EGF that inhibited binding by 50% ([4]; basal surface of MDCK cells, 6 h at 4 C, competition with [125I]EGF) | Substance | Transport of EGF basal-to-apical at 4 C (in words) ([2]; 4 C versus 37 C, mean of triplicate wells) | Transport of EGF basal-to-apical at 15 C (in words) ([2]; 15 C versus 37 C, mean of triplicate wells) | Transport in the apical-to-basal direction (in words) ([2]; MDCK monolayer) | Time to appearance of EGF at the apical surface after warming ([2]; pre-bound tracer on basal surface, warmed from 4 C to 37 C) | Diffusion across the membrane, % of the total added [3] | Binding of insulin [5] | Transport in either direction (in words) ([2]; MDCK monolayer, basal-to-apical and apical-to-basal)
substantial de- crease | no effect | completely inhibited | < 1% and 0.8% | 6.5% and ~ 6% | 5 ng/mL | epidermal growth factor [EGF] | even further decreased | markedly decreased | No transport | ≤ 15 min | 22% | – | –
– | – | – | – | – | – | insulin | – | – | – | – | – | failed to detect binding | not observed
